Data reported in PMC3783659 (Bioorganic & medicinal chemistry letters, 2013).

Molecular target: KIX-KID interaction (Homo sapiens, UniProt P16220+Q92793)
Test: KIX-KID split renilla luciferase
Type: biochemical
Outline: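 RLuc split into N-terminal (RLucN) and C-terminal (RLucC) halves. RLucC-KIX and KID-RLucN fusions combined with a range of test compound concentrations (top 50 or 100 μM) at 4 °C. Residual RLuc luminescence read after 20 h. Stocks in DMSO, or DMF for one unstable compound. IC50 in μM from at least two independent experiments, each in duplicate.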

Sequence of KIX-KID interaction (Q92793 587-666 limits assumed): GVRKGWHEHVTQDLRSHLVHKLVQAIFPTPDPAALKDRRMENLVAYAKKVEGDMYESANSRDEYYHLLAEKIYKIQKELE
Sequence of KIX-KID interaction (P16220 87-146 limits assumed): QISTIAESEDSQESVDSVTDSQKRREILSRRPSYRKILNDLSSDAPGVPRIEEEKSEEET

## O=[N+]([O-])c1cc(NCc2cccc3nonc23)ccc1Cl [9a]
Split RLuc assay, 4 °C, 20 h incubation, mean ± SD
  KIX-KID inhibition (IC50): inactive

## O=[N+]([O-])c1ccc(Sc2cccc[n+]2[O-])c2nonc12 [compound 1, 2-[(7-nitrobenzo[c][1,2,5]oxadiazol-4-yl)thio]pyridine 1-oxide]
NCI diversity set screen at 10 μM
  Inhibition of KIX-KID interaction in initial screen: consistently shown to efficaciously inhibit KIX-KID interaction
